Laboratory results: ChEMBL document CHEMBL1123080, “Synthesis and antiviral activity of the carbocyclic analogues of (E)-5-(2-halovinyl)-2'-deoxyuridines and (E)-5-(2-halovinyl)-2'-deoxycytidines” (1985)
In brackets after ≈: the same amount, converted by molar mass.

Legend:
Format in all cases: functional
[1] = system: Human alphaherpesvirus 2; assay: Minimum inhibitory concentration (MIC) required to reduce HSV-2 strain (Lyons) induced cytopathogenicity in primary rabbit kidney cell cultures
How it was run: (§1)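 Primary rabbit kidney cell cultures were infected with virus and treated with compound. The MIC is the concentration that reduces virus-induced cytopathogenicity by 50%. Cytotoxicity was scored as microscopically visible alteration of normal cell morphology, with 400 μg/mL the highest concentration tested.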

[2] = system: Human alphaherpesvirus 2; assay: Minimum inhibitory concentration (MIC) required to reduce HSV-2 strain G induced cytopathogenicity in primary rabbit kidney cell cultures; how it was run: as §1
[3] = system: Human alphaherpesvirus 1; assay: Minimum inhibitory concentration (MIC) required to reduce HSV-1 strain (F) induced cytopathogenicity in primary rabbit kidney cell cultures; how it was run: as §1
[4] = system: Human alphaherpesvirus 1; assay: Minimum inhibitory concentration (MIC) required to reduce HSV-1 strain McIntyre induced cytopathogenicity in primary rabbit kidney cell cultures; how it was run: as §1
[5] = system: Human alphaherpesvirus 1; assay: Minimum inhibitory concentration (MIC) required to reduce Herpes simplex virus (HSV-1) KOS strain induced cytopathogenicity in primary rabbit kidney cell cultures; how it was run: as §1
[6] = system: Human alphaherpesvirus 1; assay: Minimum inhibitory concentration (MIC) required to reduce thymidine kinase deficient HSV-1 induced cytopathogenicity in primary rabbit kidney cell cultures
How it was run: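 The virus was a dThd kinase-deficient mutant of HSV-1 strain B2006, passaged several times in primary rabbit kidney cells. The MIC is the concentration that reduces cytopathogenicity by 50% in primary rabbit kidney cell cultures. Cytotoxicity was scored by microscopic cell morphology, up to 400 μg/mL.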

[7] = system: L1210; assay: Minimum inhibitory concentration (MIC) required to inhibit proliferation of murine leukemia L1210 (TK-); settings: Mus musculus
How it was run: (§2)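 Cell proliferation assay. Cultures were exposed to compound during their linear growth phase, and growth was monitored. The MIC is the concentration that inhibits cell proliferation by 50%.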

[8] = system: L1210; assay: Minimum inhibitory concentration (MIC) required to inhibit proliferation of murine leukemia L1210 (wild type); settings: Mus musculus; how it was run: as §2
[9] = organism: Rattus norvegicus; assay: Minimum inhibitory concentration (MIC) required to inhibit proliferation of Novikoff rat hepatoma; how it was run: as §2
[10] = organism: Homo sapiens; assay: Minimum inhibitory concentration (MIC) required to inhibit proliferation of human lymphoblast Raji; how it was run: as §2
[11] = system: Vesicular stomatitis virus; assay: Minimum inhibitory concentration (MIC) required to reduce vesicular stomatis virus induced cytopathogenicity in primary rabbit kidney cell cultures; how it was run: as §1
[12] = system: Mus musculus; assay: The survival rate was evaluated for its effect of systemic treatment on NMRI mice infected intraperitoneally with HSV-1 (KOS) when administered perorally
How it was run: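 Mice were infected intraperitoneally with HSV-1 (KOS). Compound was given at 100 mg/kg per day from day 0 to day 4 postinfection, as a 2 mg/mL suspension in water by gavage once daily. Survivors were counted at day 20 postinfection.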

[13] = organism: Mus musculus; assay: The survival rate was evaluated for its effect of systemic treatment on hairless (hr/hr) mice infected intracutaneously with HSV-1 (KOS) at percent concentration of 0.3
[14] = organism: Mus musculus; assay: The survival rate was evaluated for its effect of systemic treatment on hairless (hr/hr) mice infected intracutaneously with HSV-1 (KOS) at percent concentration of 1
[15] = organism: Mus musculus; assay: The survival rate was evaluated for its effect of systemic treatment on hairless (hr/hr) mice infected intracutaneously with HSV-1 (KOS) at percent concentration of 3
[16] = system: Mus musculus; assay: The survival rate was evaluated for its effect of systemic treatment on NMRI mice infected intraperitoneally with HSV-1 (KOS) when administered intraperitoneally
How it was run: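 Mice were infected intraperitoneally with HSV-1 (KOS). Compound was given at 100 mg/kg per day from day 0 to day 4 postinfection, intraperitoneally, at 1 mg/mL in physiological saline with 10% propylene glycol, twice daily. Survivors were counted at day 20 postinfection.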

Row | Compound | MIC50 [1] | MIC50 [2] | MIC50 [3] | MIC50 [4] | MIC50 [5] | MIC50 [6] | MIC50 [7] | MIC50 [8] | MIC50 [9] | MIC50 [10] | MIC50 [11] | Survival rate [12] | Survival rate [13] | Survival rate [14] | Survival rate [15] | Survival rate [16]
1 | O=c1[nH]c(=O)n(C2CC(O)C(CO)C2)cc1/C=C/I (stereo not drawn) | 7 µg/mL (≈ 18.5 µM) | 2 µg/mL (≈ 5.29 µM) | 0.1 µg/mL (≈ 0.264 µM) | 0.07 µg/mL (≈ 0.185 µM) | 0.07 µg/mL (≈ 0.185 µM) | > 400 µg/mL | > 200 µg/mL | > 200 µg/mL | > 200 µg/mL | > 200 µg/mL | > 400 µg/mL |  |  |  |  | 
2 | Nc1nc(=O)n(C2CC(O)C(CO)C2)cc1/C=C/Br (stereo not drawn) | 20 µg/mL (≈ 60.6 µM) | 20 µg/mL (≈ 60.6 µM) | 0.1 µg/mL (≈ 0.303 µM) | 0.2 µg/mL (≈ 0.606 µM) | 0.2 µg/mL (≈ 0.606 µM) | > 400 µg/mL |  |  |  |  | > 400 µg/mL |  |  |  |  | 
3 | O=c1[nH]c(=O)n([C@H]2C[C@H](O)[C@@H](CO)O2)cc1/C=C/I | 2 µg/mL (≈ 5.26 µM) | 2 µg/mL (≈ 5.26 µM) | 0.02 µg/mL (≈ 0.0526 µM) | 0.02 µg/mL (≈ 0.0526 µM) | 0.007 µg/mL (≈ 0.0184 µM) | > 10 µg/mL | 5.1 µg/mL (≈ 13.4 µM) | 16.3 µg/mL (≈ 42.9 µM) | 4.6 µg/mL (≈ 12.1 µM) | 21.1 µg/mL (≈ 55.5 µM) | > 400 µg/mL |  |  |  |  | 
4 | O=c1[nH]c(=O)n([C@@H]2C[C@H](CO)[C@@H](O)C2)cc1I | 20 µg/mL (≈ 56.8 µM) | 40 µg/mL (≈ 114 µM) | 0.2 µg/mL (≈ 0.568 µM) | 0.2 µg/mL (≈ 0.568 µM) | 0.2 µg/mL (≈ 0.568 µM) | > 400 µg/mL | > 200 µg/mL | > 200 µg/mL | 22.8 µg/mL (≈ 64.7 µM) | > 200 µg/mL | > 400 µg/mL |  |  |  |  | 
5 | NC1NC(=O)N([C@H]2C[C@H](O)[C@@H](CO)O2)C=C1/C=C/Br (stereo partly drawn) | 9 µg/mL (≈ 26.9 µM) | 7 µg/mL (≈ 20.9 µM) | 0.07 µg/mL (≈ 0.209 µM) | 0.06 µg/mL (≈ 0.18 µM) | 0.07 µg/mL (≈ 0.209 µM) |  |  |  |  |  | > 400 µg/mL |  |  |  |  | 
6 | O=c1[nH]c(=O)n([C@H]2C[C@@H](CO)[C@H](O)C2)cc1/C=C/Br | 7 µg/mL (≈ 21.1 µM) | 20 µg/mL (≈ 60.4 µM) | 0.07 µg/mL (≈ 0.211 µM) | 0.04 µg/mL (≈ 0.121 µM) | 0.07 µg/mL (≈ 0.211 µM) | > 400 µg/mL | > 200 µg/mL | > 200 µg/mL | > 200 µg/mL | > 200 µg/mL | > 400 µg/mL | 0 | 0 | 0 | 2 | 3
7 | O=c1[nH]c(=O)n([C@H]2C[C@H](O)[C@@H](CO)O2)cc1I [IDOXURIDINE] | 0.2 µg/mL (≈ 0.565 µM) | 0.7 µg/mL (≈ 1.98 µM) | 0.2 µg/mL (≈ 0.565 µM) | 0.2 µg/mL (≈ 0.565 µM) | 0.2 µg/mL (≈ 0.565 µM) | > 400 µg/mL | > 500 µg/mL | 35.6 µg/mL (≈ 101 µM) | 5.5 µg/mL (≈ 15.5 µM) | 4.7 µg/mL (≈ 13.3 µM) | > 400 µg/mL |  |  |  |  | 
